According to paper PMC2864799 (Assay and drug development technologies, 2010):

Legend:
Assay type in all cases: biochemical
[1] = target: T1, hGST M1-1 (Homo sapiens, UniProt P09488); assay: 1,536-well luminescence GST inhibition assay, hGST M1-1; settings: for IC50: 5 nM hGST M1-1, 10 μM PBI 3773, 40 min
T1 sequence (P09488 2-218 limits assumed): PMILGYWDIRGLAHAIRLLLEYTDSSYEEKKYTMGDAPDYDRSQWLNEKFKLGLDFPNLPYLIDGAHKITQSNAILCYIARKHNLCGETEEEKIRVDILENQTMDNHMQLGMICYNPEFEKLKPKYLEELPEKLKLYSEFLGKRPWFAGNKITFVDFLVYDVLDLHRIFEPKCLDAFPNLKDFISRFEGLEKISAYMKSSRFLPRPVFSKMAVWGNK
Procedure, shortened: (§1)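 GST at 5 nM (hGST P1-1 125 nM) with GSH in 50 mM HEPES pH 7.5, 0.01% Tween-20. Pin-added test compound (1:2 16-point or 1:3 8-point series), 10 or 15 min RT. Substrate: PBI 1155 20 μM (S. japonicum), PBI 3773 10 μM (A1-1, M1-1, A4-4), PBI 1158 100 μM (P1-1). Reaction 40 min (P1-1 60 min) RT, then luciferase detection reagent and luminescence read. Percent inhibition from median catalyzed and no-enzyme controls; duplicate wells; curve-fitted IC50.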

[2] = tested on: GSTs (hGST A1-1, mGST A4-4, hGST M1-1, hGST P1-1, S. japonicum GST); assay: 1,536-well luminescence GST inhibition assay, all GSTs tested
Procedure, shortened: as §1

[3] = target: S. japonicum GST (Schistosoma japonicum, UniProt P08515); assay: 1,536-well luminescence GST inhibition assay, S. japonicum GST
Procedure, shortened: as §1

[4] = target: hGST P1-1 (Homo sapiens, UniProt P09211); assay: 1,536-well luminescence GST inhibition assay, hGST P1-1
Procedure, shortened: as §1

hGST P1-1, sequence (P09211 2-210 limits assumed): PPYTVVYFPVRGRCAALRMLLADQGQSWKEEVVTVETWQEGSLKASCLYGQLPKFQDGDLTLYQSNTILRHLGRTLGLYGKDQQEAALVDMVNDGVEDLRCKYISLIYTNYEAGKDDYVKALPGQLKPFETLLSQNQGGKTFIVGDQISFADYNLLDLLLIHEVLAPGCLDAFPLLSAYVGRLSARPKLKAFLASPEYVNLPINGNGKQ
S. japonicum GST, sequence (P08515 whole entry): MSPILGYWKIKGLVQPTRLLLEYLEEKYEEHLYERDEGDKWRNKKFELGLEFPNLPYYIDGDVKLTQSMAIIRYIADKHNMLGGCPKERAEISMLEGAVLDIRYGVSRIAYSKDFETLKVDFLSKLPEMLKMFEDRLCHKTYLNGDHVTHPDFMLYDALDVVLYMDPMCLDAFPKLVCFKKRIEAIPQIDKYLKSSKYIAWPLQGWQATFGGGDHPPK

Question: `NC(CCC(=O)NC(CSc1ccc([N+](=O)[O-])c2nonc12)C(=O)NCC(=O)O)C(=O)O` (stereo not shown) [NBD-GS] was tested. Which IC50 [1] did it give?
Answer: Its IC50 is 24400 nM.

Question: Which “inhibition (in words)” value ([2]; top concentrations tested near 100 μM) does the source give for `O=[N+]([O-])c1ccc(Cl)c([N+](=O)[O-])c1` [CDNB, 1-chloro-2,4-dinitrobenzene] here?
Answer: Its value is “partial inhibition only at the top concentrations tested”.

Question: How did the IC50 [1] turn out when `NC(CCC(=O)NC(CSc1ccc(C(=O)OCCOCCOCCOCCOC(=O)c2ccc(SCC(NC(=O)CCC(N)C(=O)O)C(=O)NCC(=O)O)c([N+](=O)[O-])c2)cc1[N+](=O)[O-])C(=O)NCC(=O)O)C(=O)O` (stereo not shown) [Bis-(NB-GS)] was run?
Answer: Its IC50 is 191 nM.

Question: What about the “fold difference in IC50 (NBD-GS vs Bis-(NB-GS))” value ([1]; hGST M1-1) of the same molecule?
Answer: The value was ~ 130 fold.

Question: Which “inhibitory activity (in words)” value ([2]; against the GSTs tested) does the source give for `O=[N+]([O-])c1ccc(SCCCCCCCCO)c2nonc12` [NBD-8-OH] here?
Answer: The value was “single-digit micromolar or better”.

Question: For `Nc1c(S(=O)(=O)O)cc(Nc2ccc(Nc3nc(Cl)nc(Nc4cccc(S(=O)(=O)O)c4)n3)c(S(=O)(=O)O)c2)c2c1C(=O)c1ccccc1C2=O` [Reactive Blue 2], which “onset of luminescence decrease relative to IC50” value ([1]; hGST M1-1) is on record?
Answer: The value was 8 fold.

Question: And the IC50 [3]?
Answer: The IC50 was 63 nM.

Question: What about the “onset of luminescence quenching relative to IC50” value ([3]; S. japonicum GST) of the same molecule?
Answer: The value was “several hundred times greater”.

Question: And the “onset of luminescence quenching relative to IC50” value ([4]; hGST P1-1)?
Answer: The value was “approximately 60 fold”.

Question: For `O=C1OC(c2ccc(O)c(S(=O)(=O)O)c2)(c2ccc(O)c(S(=O)(=O)O)c2)c2c(Br)c(Br)c(Br)c(Br)c21` [bromosulfalein], which “inhibition (in words)” value ([4]; 125 nM hGST P1-1, 100 μM PBI 1158, 60 min) is on record?
Answer: Its value is “lack of inhibition”.
